Assay results published in article PMC9293711 (Acta Pharmaceutica Sinica. B, 2022).
Where two headings read alike, the source gives them in different places.

What was measured:
P-gp [1] = target: T1, P-gp (Homo sapiens, UniProt P08183); conditions: for Kd: Table 2, steady-state affinity model (1:1), reference FC SMALPs-MCF-7; for Rmax: analyte binding capacity from steady-state fit
MCF-7/ADR cells = format: cell-based, human; conditions: after 24 h pre-incubation with non-toxic concentration of the compound
How it was run: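 Adr-resistant MCF-7/ADR cells were kept in RPMI 1640 with 10% FBS and 1000 ng/mL Adr. Cells were seeded at 5 × 10^3/well and pre-treated 24 h with the test compound at its highest non-toxic level (95% viability by 24 h CCK8 over 1.25–80 μmol/L). Adr (0–100 μmol/L) was then added for 24 h.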

P-gp [2] = target: T1, P-gp; conditions: SPR screening of 50 natural products, remarkable response values
P-gp [3] = target: T1, P-gp; experiment: Rh123 bidirectional transport experiment in MDCK-MDR1 cell monolayer; format: cell-based; conditions: MDCK-MDR1 cells, pre-incubation with the compound
How it was run: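 MDCK cells transfected with MDR1 were grown in DMEM with 10% FBS, streptomycin and penicillin, then used as monolayers on Transwell plates. Rh123 served as the P-gp substrate. Apparent permeability was measured in both directions, apical→basolateral and basolateral→apical, with efflux rate (ER) derived from these, for treated versus control monolayers (mean ± SD, n = 3).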

P-gp [4] = target: T1, P-gp; experiment: biochemical; conditions: Table 2, steady-state affinity model (1:1), reference FC SMALPs-MCF-7

T1 sequence (P08183 whole entry): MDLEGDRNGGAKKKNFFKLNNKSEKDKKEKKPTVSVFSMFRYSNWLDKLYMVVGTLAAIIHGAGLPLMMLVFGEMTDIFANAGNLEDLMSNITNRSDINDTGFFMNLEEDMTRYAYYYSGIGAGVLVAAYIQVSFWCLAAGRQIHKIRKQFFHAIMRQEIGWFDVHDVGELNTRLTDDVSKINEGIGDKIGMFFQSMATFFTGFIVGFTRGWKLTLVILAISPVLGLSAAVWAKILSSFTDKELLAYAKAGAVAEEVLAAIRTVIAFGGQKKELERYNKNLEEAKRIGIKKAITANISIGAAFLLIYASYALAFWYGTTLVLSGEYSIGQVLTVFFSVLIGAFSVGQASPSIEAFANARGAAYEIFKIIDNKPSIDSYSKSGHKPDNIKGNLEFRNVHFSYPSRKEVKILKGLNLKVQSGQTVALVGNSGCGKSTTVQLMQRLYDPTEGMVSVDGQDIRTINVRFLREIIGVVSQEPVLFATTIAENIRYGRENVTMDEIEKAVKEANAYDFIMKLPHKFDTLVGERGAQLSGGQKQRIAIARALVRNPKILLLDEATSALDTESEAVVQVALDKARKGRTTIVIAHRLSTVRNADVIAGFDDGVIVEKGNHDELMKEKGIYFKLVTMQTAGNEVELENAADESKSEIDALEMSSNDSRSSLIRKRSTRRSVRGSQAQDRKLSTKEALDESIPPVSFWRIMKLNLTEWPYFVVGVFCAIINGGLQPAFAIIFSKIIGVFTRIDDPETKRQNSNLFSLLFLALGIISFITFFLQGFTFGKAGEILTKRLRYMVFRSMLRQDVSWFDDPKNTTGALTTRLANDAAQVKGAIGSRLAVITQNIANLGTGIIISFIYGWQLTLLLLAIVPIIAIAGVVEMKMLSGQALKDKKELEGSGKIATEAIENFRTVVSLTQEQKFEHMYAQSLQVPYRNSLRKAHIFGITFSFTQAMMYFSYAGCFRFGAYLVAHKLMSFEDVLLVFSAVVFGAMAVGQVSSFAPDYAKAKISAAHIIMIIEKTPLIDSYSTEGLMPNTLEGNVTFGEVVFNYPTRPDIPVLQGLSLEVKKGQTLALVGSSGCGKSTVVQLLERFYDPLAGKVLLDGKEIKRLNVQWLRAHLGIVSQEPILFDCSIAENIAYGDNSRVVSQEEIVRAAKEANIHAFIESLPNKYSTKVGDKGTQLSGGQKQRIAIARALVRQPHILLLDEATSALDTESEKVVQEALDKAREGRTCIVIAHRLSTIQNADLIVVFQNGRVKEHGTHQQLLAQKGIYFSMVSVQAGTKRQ

Kd (P-gp [1]) [µM] | Rmax (P-gp [1]) [RU] | Screening outcome: target compound binding to P-gp (P-gp [2]) | Effect on ER of Rh123 / P-gp function (in words) (P-gp [3]) | Kd (P-gp [4]) [µM] | Compound | Sensitivity of MCF-7/ADR cells to Adr (MCF-7/ADR cells)
127 | 89.01 | could bind to P-gp | significantly reduce the ER of Rh123 | – | COc1cccc(O)c1-c1cc(=O)c2c(O)c(OC)c(OC)c(OC)c2o1 [Neobaicalein] | significantly increased
– | 24.92 | could bind to P-gp | – | 116 | COc1ccc2cc1Oc1ccc(cc1)C[C@H]1c3cc(c(OC)cc3CCN1C)Oc1c(O)c(OC)cc3c1[C@H](C2)N(C)CC3 [Fangchinoline] | significantly increased
2.55 | 13.86 | could bind to P-gp | – | – | COc1ccc(-c2oc3c(CC=C(C)C)c(O)cc(O)c3c(=O)c2O)cc1 [Icaritin] | –
– | 270.2 | – | – | 152 | COc1cc(/C=C/C(=O)CC(=O)/C=C/c2ccc(O)c(OC)c2)ccc1O [Curcumin] | could not improve the sensitivity
– | 11.24 | could bind to P-gp | – | 221 | COc1ccc2cc1Oc1ccc(cc1)C[C@H]1c3cc(c(OC)cc3CCN1C)Oc1c(OC)c(OC)cc3c1[C@H](C2)N(C)CC3 [Tetrandrine] | significantly increased

Continued, compound first:

Compound | Kd (P-gp [1]) [µM] | Rmax (P-gp [1]) [RU] | Screening outcome: target compound binding to P-gp (P-gp [2]) | Effect on ER of Rh123 / P-gp function (in words) (P-gp [3]) | Kd (P-gp [4]) [µM] | Sensitivity of MCF-7/ADR cells to Adr (MCF-7/ADR cells)
O=C(/C=C/c1ccc(O)cc1)c1ccc(O)cc1O [Isoliquiritigenin] | – | 114 | – | – | 255 | could not improve the sensitivity
C/C=C/C[C@@H](C)C(=O)[C@H]1C(=O)N[C@@H](C(C)C)C(=O)N(C)CC(=O)N(C)[C@@H](CC(C)C)C(=O)N[C@@H](C(C)C)C(=O)N(C)[C@@H](CC(C)C)C(=O)N[C@@H](C)C(=O)N[C@H](C)C(=O)N(C)[C@@H](CC(C)C)C(=O)N(C)[C@@H](CC(C)C)C(=O)N(C)[C@@H](C(C)C)C(=O)N1C [Valspodar, valspodar, reference compound] | – | – | – | – | – | significantly increased
C/C=C(/C)C(=O)O[C@H]1[C@@H](OC(C)=O)c2c(ccc3ccc(=O)oc23)OC1(C)C [Praeruptorin A] | 7.17 | 2.618 | could bind to P-gp | – | – | –
O=c1cc(-c2ccc(O)c(O)c2)oc2cc(O)cc(O)c12 [Luteolin] | – | 47.21 | could bind to P-gp | – | 51.7 | –
C/C=C(/C)C(=O)O[C@H]1c2c(ccc3ccc(=O)oc23)OC(C)(C)[C@H]1OC(=O)/C(C)=C\C [Praeruptorin B] | 0.542 | 3.498 | could bind to P-gp | significantly reduce the ER of Rh123 | – | significantly increased
